The values below come from publication PMC9444296 (Investigative Radiology, 2022).

Where two headings read alike, the source gives them in different places. Where no end group is shown, it is not given here.

A short description of data set [1]: Hepatocyte metabolic stability, negative and positive controls. Format: in vitro ADME. The following applies: hepatocyte incubation.
For data set [2] the following is noted: cited from earlier work.
Data set [3] concerns LNCaP human prostate tumors. Put plainly: Contrast-enhanced MRI of LNCaP prostate tumor xenografts in rats. The data set is classed as in vivo, rat. As to conditions: 0.1 mmol/kg IV, 3 T, n = 3. In a few lines:
(§1)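 Male rats carried subcutaneous flank xenografts of 4 × 10⁶ PC3 or 8 × 10⁶ LNCaP cells in Matrigel-PBS (1:1) and were imaged once tumours exceeded 100 mm³. Scans used 1 mm slices, 2 averages and a 128 × 128 matrix. The same tumour-bearing rats were reused across agents and doses, with a clinical Gd agent at 0.1 mmol Gd/kg as comparator.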

In data set [4] the test system is PC3 human prostate cancer xenografts. Put plainly: Contrast-enhanced MRI of PC3 prostate tumor xenografts in rats. As to conditions: PC3 tumors in rats, 0.1 mmol/kg IV, 3 T, n = 6. Format: in vivo, rat. In a few lines: as §1
The target in a further data set is CYP2C8 (Homo sapiens, UniProt P10632). Put plainly: CYP2C8 inhibition in human liver microsomes. Format: in vitro ADME. The following applies: CYP2C8, positive control selective inhibitor. In general terms: Liver microsomes are a subcellular fraction often used to study metabolism.
The subject of another data set is CYP1A2. The following applies: positive control 50 μM, CYP1A2, human primary hepatocytes.
Data set [5] concerns CYP2B6. The following applies: positive control 1000 μM, CYP2B6, human primary hepatocytes.
A further data set deals with CYP2D6 (Homo sapiens, UniProt P10635). Put plainly: CYP2D6 inhibition in human liver microsomes. Format: in vitro ADME. The following applies: CYP2D6, positive control selective inhibitor, human liver microsomes.
For a further data set, the target named is CYP2C9 (Homo sapiens, UniProt P11712). Put plainly: CYP2C9 inhibition in human liver microsomes. The following applies: CYP2C9, positive control selective inhibitor, human liver microsomes.
Data set [6] in a line: Metabolic pathway study in human liver microsomes. Format: in vitro ADME. The following applies: 120 minutes.
In data set [7] the target is CYP2B6 (Homo sapiens, UniProt P20813). As to conditions: CYP2B6, positive control selective inhibitor, human liver microsomes.
Another data set deals with EDB protein fragment (Homo sapiens, UniProt P02751). The following applies: cited from earlier work.
Sequence of EDB protein fragment (P02751 1271-1359 limits assumed): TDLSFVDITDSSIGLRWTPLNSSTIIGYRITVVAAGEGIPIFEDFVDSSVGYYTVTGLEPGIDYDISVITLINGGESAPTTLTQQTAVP

Sequence of CYP2C8 (P10632 whole entry): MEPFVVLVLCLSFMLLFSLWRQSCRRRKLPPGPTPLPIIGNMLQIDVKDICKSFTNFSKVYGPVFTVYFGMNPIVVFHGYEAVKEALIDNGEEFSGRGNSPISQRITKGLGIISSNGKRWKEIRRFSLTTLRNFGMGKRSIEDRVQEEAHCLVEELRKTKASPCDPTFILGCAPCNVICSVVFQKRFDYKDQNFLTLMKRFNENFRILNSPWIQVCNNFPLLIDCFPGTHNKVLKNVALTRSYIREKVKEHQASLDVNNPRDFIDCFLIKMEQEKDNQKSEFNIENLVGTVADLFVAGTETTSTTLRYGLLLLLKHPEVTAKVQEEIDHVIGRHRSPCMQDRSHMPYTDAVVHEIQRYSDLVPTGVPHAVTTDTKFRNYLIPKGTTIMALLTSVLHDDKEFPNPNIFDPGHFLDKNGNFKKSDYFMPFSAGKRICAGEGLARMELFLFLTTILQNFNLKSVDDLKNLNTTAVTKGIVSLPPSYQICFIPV
Sequence of CYP2C9 (P11712 whole entry): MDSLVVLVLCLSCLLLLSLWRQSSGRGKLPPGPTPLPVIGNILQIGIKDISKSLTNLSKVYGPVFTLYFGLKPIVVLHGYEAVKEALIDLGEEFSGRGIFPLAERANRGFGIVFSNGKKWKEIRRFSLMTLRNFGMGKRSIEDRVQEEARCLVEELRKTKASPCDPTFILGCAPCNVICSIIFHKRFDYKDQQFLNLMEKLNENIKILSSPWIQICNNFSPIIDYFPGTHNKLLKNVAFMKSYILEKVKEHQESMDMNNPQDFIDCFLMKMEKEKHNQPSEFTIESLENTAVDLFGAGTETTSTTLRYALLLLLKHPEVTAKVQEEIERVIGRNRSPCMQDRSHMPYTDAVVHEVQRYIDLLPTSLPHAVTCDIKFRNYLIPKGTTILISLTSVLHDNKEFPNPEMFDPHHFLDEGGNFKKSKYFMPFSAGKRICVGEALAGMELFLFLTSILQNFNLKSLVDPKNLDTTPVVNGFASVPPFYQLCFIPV
Sequence of CYP2B6 (Homo sapiens, UniProt P20813) (P20813 whole entry, the tested form may be a part): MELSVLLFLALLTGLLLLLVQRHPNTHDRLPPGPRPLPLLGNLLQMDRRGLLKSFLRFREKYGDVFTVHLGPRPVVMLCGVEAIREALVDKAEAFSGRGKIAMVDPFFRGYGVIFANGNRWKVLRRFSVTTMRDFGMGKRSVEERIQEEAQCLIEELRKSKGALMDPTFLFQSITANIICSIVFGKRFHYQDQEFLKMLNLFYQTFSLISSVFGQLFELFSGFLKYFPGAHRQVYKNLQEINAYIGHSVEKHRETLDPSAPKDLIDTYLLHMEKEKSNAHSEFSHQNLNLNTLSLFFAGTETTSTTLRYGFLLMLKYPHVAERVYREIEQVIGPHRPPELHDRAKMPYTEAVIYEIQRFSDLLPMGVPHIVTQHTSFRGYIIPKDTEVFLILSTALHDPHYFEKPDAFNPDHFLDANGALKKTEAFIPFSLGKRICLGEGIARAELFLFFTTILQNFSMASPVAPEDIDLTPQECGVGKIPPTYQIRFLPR
Sequence of CYP2D6 (P10635 whole entry): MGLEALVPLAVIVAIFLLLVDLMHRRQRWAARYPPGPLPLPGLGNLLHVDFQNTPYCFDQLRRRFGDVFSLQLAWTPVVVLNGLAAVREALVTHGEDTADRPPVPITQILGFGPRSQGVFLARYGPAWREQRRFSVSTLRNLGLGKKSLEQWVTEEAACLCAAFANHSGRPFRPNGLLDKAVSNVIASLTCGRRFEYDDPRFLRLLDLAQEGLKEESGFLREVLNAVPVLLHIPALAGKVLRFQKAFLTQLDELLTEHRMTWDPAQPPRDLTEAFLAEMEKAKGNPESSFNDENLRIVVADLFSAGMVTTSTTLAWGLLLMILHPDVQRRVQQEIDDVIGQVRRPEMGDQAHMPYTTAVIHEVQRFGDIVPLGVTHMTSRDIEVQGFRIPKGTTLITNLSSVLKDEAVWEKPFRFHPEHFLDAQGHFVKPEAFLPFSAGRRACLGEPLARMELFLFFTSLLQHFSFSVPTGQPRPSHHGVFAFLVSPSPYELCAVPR

On to `O=c1ccc2ccc(O)cc2o1` [7-hydroxycoumarin], for which the “remaining substrate in the positive control” value in data set [1] was determined as 18.8%.

On to `CC(O)CN1CCN(CC(=O)[O-])CCN(CC(=O)[O-])CCN(CC(=O)[O-])CC1.[Gd+3]` (centres unmarked) [Gadoteridol, gadoteridol], for which the “r1 Relaxivity” value in data set [2] (1.4 T, H2O) was 3.2 (H2O) mM^−1 s^−1; in [2] (1.5 T, H2O), 2.9 (H2O) mM^−1 s^−1; in data set [2] (1.5 T, plasma), 4.1 mM⁻¹ s⁻¹; in data set [2] (3.0 T, H2O) it was 2.8 (H2O) mM^−1 s^−1; in [2] (3.0 T, plasma) it was 3.7 mM⁻¹ s⁻¹. In addition, the CNR was determined as 1.79 ± 0.74 in data set [3], 1.32 ± 0.58 in [4] (10 minutes postinjection) and 1.714 ± 0.69 in data set [4] (30 minutes postinjection).

`CC(C)(O)c1ccccc1CC[C@@H](SCC1(CC(=O)O)CC1)c1cccc(/C=C/c2ccc3ccc(Cl)cc3n2)c1` [montelukast, reference compound]: the “enzyme activity decreased by” value on CYP2C8 turned out to be 80.0%.

Regarding `COc1ccc2[nH]c([S+]([O-])Cc3ncc(C)c(OC)c3C)nc2c1` (centres unmarked) [omeprazole, reference compound], in the data set on CYP1A2, the “increase of enzyme activity vs vehicle control” value is listed as “about 40 fold” and the “increase of mRNA expression vs vehicle control” value is “about 62 fold”.

In the case of `CCC1(c2ccccc2)C(=O)NC(=O)NC1=O` [phenobarbital, reference compound], in the data set with CYP2B6 [5], the “increase of enzyme activity vs vehicle control” value is about 12 fold and the “increase of mRNA expression vs vehicle control” value is reported as about 14 fold.

For `C=C[C@H]1C[N@@]2CC[C@H]1C[C@@H]2[C@@H](O)c1ccnc2ccc(OC)cc12` [quinidine, reference compound], the “enzyme activity decreased by” value at CYP2D6 came out at 91.2%.

Take `Nc1ccc(S(=O)(=O)Nc2ccnn2-c2ccccc2)cc1` [sulfaphenazole, reference compound]: the “enzyme activity decreased by” value on CYP2C9 worked out at 87.4%.

For `C[C@]12CC[C@H]3[C@@H](CCC4=CC(=O)CC[C@@]43C)[C@@H]1CC[C@@H]2O` [testosterone, reference compound], the “remaining substrate in the positive control” value in data set [1] came to 9.29%. Further, in data set [6], the “remaining testosterone (systematic control)” value amounted to 11.4%.

As for `S=P(N1CC1)(N1CC1)N1CC1` [thiotepa, reference compound], the “enzyme activity decreased by” value at CYP2B6 [7] turned out to be 89.2%.

With TVRTSAD [ZD2], at EDB protein fragment, the “binding affinity to the EDB fragment” value is “moderate binding affinity”.
